According to ChEMBL document CHEMBL2086265, “Design of inhibitors of Helicobacter pylori glutamate racemase as selective antibacterial agents: incorporation of imidazoles onto a core pyrazolopyrimidinedione scaffold to improve bioavailabilty” (Bioorg Med Chem Lett, 2012):
In brackets after ≈: the same amount, converted by molar mass.

What was measured:
Glutamate racemase = molecular target: T1, Glutamate racemase (Helicobacter pylori J99, UniProt Q9ZLT0); assay: Inhibition of Helicobacter pylori J99 glutamate racemase
T1 sequence (Q9ZLT0 whole entry): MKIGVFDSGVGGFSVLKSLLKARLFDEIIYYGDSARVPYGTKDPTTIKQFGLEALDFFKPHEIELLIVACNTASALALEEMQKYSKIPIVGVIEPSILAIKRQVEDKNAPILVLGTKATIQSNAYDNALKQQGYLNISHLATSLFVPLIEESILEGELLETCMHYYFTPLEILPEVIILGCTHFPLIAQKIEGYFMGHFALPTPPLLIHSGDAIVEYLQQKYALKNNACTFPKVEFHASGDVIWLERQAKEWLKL
Procedure, shortened: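 The racemase was expressed from the murI gene of H. pylori J99 chromosomal DNA. IC50 was taken as the mean of duplicate determinations, using a method cited from earlier work.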

Helicobacter pylori [1] = assay: Antibacterial activity against wild type Helicobacter pylori 055; type: functional
Helicobacter pylori [2] = assay: Antibacterial activity against AcrAB-TolC efflux pump-dificient Helicobacter pylori; type: functional
[3] = Intrinsic clearance in human liver microsomes at 2 uM assessed per mg of protein; type: ADME, Microsome; details: read-out: CLH
[4] = Intrinsic clearance in mouse liver microsomes at 2 uM assessed per mg of protein; type: ADME, Microsome; details: read-out: CLH
[5] = Clearance in mouse at 5 mg/kg, iv and 40 mg/kg, po; type: ADME, organism-based; details: in vivo
[6] = Half life in mouse at 5 mg/kg, iv and 40 mg/kg, po; type: ADME, organism-based; details: in vivo
[7] = Volume of distribution at steady state in mouse at 5 mg/kg, iv and 40 mg/kg, po; type: ADME, organism-based; details: in vivo, read-out: Vdss
[8] = Plasma protein binding in mouse at 10 uM after 16 hrs by Dianorm method; type: ADME, cell-free; details: read-out: PPB (converted)
[9] = Dissociation constant, pKa of the compound; type: physicochemical
[10] = Oral bioavailability in mouse at 40 mg/kg; type: ADME, organism-based; details: in vivo
Helicobacter pylori [11] = assay: Antibacterial activity against Helicobacter pylori infected in mouse assessed as log reduction CFU at 40 mg/kg administered QID for 2 days relative to untreated control
Helicobacter pylori [12] = assay: Ratio of MIC for wild type Helicobacter pylori 055 to MIC for AcrAB-TolC efflux pump-dificient Helicobacter pylori
Helicobacter pylori [13] = assay: Antibacterial activity against Helicobacter pylori infected in mouse assessed as log reduction CFU at 10 mg/kg administered BID for 2 days relative to untreated control; type: functional
[14] = Inhibition of Staphylococcus aureus MurI
[15] = Inhibition of Enterococcus faecalis MurI
[16] = Inhibition of Escherichia coli MurI
[17] = Plasma protein binding in mouse; type: ADME, cell-free; details: read-out: PPB (converted)
Procedure, shortened: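 Plasma protein binding in mouse plasma used a […] compound solution in a dialysis plasma well, incubated at 37 °C for 16 h. Free fraction came from the ratio of drug in buffer to drug in buffer plus plasma wells, both quantified by LC/MS.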

Structure (SMILES) | IC50 (Glutamate racemase) [nM] | MIC (Helicobacter pylori [1]) [µg/mL] | MIC (Helicobacter pylori [2]) [µg/mL] | microsomal CLint at 2 µM [3] [µL/min/mg] | microsomal CLint at 2 µM [4] [µL/min/mg] | clearance [5] [mL/min/kg] | half-life [6] [h] | Vd [7] [L/kg] | fraction unbound at 16 h, 10 µM [8] | pKa [9] | bioavailability [10] [%] | IC50 [14] [nM] | IC50 [15] [nM] | IC50 [16] [nM] | fraction unbound [17] | FC (Helicobacter pylori [11]) | Ratio (Helicobacter pylori [12]) | FC (Helicobacter pylori [13])
Cn1cncc1-c1c2c(=O)n(C)c(=O)n(CC3CC3)c2nn1Cc1ccnc2ccc(Cl)cc12 | 41 | 2 (≈ 4.2 µM) | 0.25 (≈ 0.525 µM) | < 17 | 21 | 14 | 0.7 | 1.2 | > 0.969 | – | 76 | – | – | – | – | – | – | –
C#CCn1c(=O)c2c(-c3nc(C#N)cn3C)n(Cc3ccnc4ccc(Cl)cc34)nc2n(CC2CC2)c1=O | 89 | 1 (≈ 1.9 µM) | 2 (≈ 3.81 µM) | < 14 | 28 | – | – | – | – | – | – | – | – | – | – | – | <=2 | –
CCn1c(=O)c2c(-c3nc(C#N)cn3C)n(Cc3ccnc4ccc(Cl)cc34)nc2n(CC2CC2)c1=O | 180 | 2 (≈ 3.88 µM) | 2 (≈ 3.88 µM) | 51 | < 14 | – | – | – | – | – | – | – | – | – | – | – | <=2 | –
COc1c(N2CCO[C@@H](CN(C)C)C2)c(F)cc2c(=O)c(C(=O)O)cn(C3CC3)c12 | – | – | – | – | – | – | – | – | – | – | – | – | – | – | – | – | – | 5
Cn1cc(S(C)(=O)=O)cc1-c1c2c(=O)n(C)c(=O)n(CC3CC3)c2nn1Cc1ccnc2ccc(Cl)cc12 | 34 | 2 (≈ 3.62 µM) | – | – | – | 15 | – | – | – | – | 13 | > 400000 | > 400000 | > 400000 | 0.03 | – | – | –

Continued, in another order:

IC50 (Glutamate racemase) [nM] | MIC (Helicobacter pylori [1]) [µg/mL] | MIC (Helicobacter pylori [2]) [µg/mL] | microsomal CLint at 2 µM [3] [µL/min/mg] | microsomal CLint at 2 µM [4] [µL/min/mg] | clearance [5] [mL/min/kg] | half-life [6] [h] | Vd [7] [L/kg] | fraction unbound at 16 h, 10 µM [8] | pKa [9] | bioavailability [10] [%] | IC50 [14] [nM] | IC50 [15] [nM] | IC50 [16] [nM] | fraction unbound [17] | Structure (SMILES) | FC (Helicobacter pylori [11]) | Ratio (Helicobacter pylori [12]) | FC (Helicobacter pylori [13])
24 | 2 (≈ 4 µM) | 0.5 (≈ 1 µM) | < 14 | 18 | 20 | 2.1 | 3.6 | 0.96 | 7.2 | 100 | – | – | – | – | C#CCn1c(=O)c2c(-c3cncn3C)n(Cc3ccnc4ccc(Cl)cc34)nc2n(CC2CC2)c1=O | 1 | – | –
240 | 4 (≈ 7.58 µM) | 8 (≈ 15.2 µM) | 26 | > 100 | – | – | – | – | – | – | – | – | – | – | CC(C)n1c(=O)c2c(-c3cc(C#N)cn3C)n(Cc3ccnc4ccc(Cl)cc34)nc2n(CC2CC2)c1=O | – | <=2 | –
250 | 2 (≈ 3.8 µM) | 4 (≈ 7.59 µM) | > 100 | > 100 | – | – | – | – | – | – | – | – | – | – | C=CCn1c(=O)c2c(-c3nc(C#N)cn3C)n(Cc3ccnc4ccc(Cl)cc34)nc2n(CC2CC2)c1=O | – | <=2 | –
25 | 0.5 (≈ 1 µM) | 0.8 (≈ 1.6 µM) | 14 | 50 | – | – | – | – | – | – | > 400000 | > 400000 | > 400000 | – | Cn1cc(C#N)cc1-c1c2c(=O)n(C)c(=O)n(CC3CC3)c2nn1Cc1ccnc2ccc(Cl)cc12 | – | <=2 | –
– | – | – | – | – | – | – | – | – | – | – | > 400000 | > 400000 | > 400000 | – | CC(C)Cn1c(=O)n(C)c(=O)c2c(-c3ccncc3)n(Cc3cccc4ccccc34)nc21 | – | – | –
